For data set [1], the system named is EL4. The data set is described as follows: Cytotoxicity against mouse EL4 cells assessed as growth inhibition after 48 hrs by sulforhodamine B assay. The class given is functional, cell-based. The conditions noted are these: EL4, 48 h. In a few lines: (§1)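 Cancer lines sourced from the National Cancer Institute and run in a high-flux anticancer screen. Cells were exposed to the test compound over a range of concentrations at 37 °C for 48 h. IC50 is reported as the mean of four experiments, with thapsigargin, methotrexate and paclitaxel as positive controls.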

Data set [2] in a line: Cytotoxicity against human MCF10A cells up to 200 uM. The format is cell-based. To be noted: mcf-10a.
Data set [3] has as its system EL4. In words: Cytotoxicity against mouse EL4 cells up to 200 uM after 48 hrs by sulforhodamine B assay. The class given is functional, cell-based. The method in brief:
as §1

For data set [4], the system named is MCF7. In words: Cytotoxicity against human MCF7 cells up to 200 uM after 48 hrs by sulforhodamine B assay. The class given is functional, cell-based. The method in brief:
as §1

A short description of data set [5]: Cytotoxicity against mouse McCoy cells up to 200 uM. The class given is cell-based.
In data set [6] the test system is PC-3. In words: Cytotoxicity against human PC3 cells up to 200 uM after 48 hrs by sulforhodamine B assay. The format is functional, cell-based. In a few lines:
as §1

Data set [7] concerns MCF7. The data set is described as follows: Cytotoxicity against human MCF7 cells assessed as growth inhibition after 48 hrs by sulforhodamine B assay. The class given is functional, cell-based. The conditions noted are these: MCF7, 48 h. The method in brief:
as §1

A short description of data set [8]: Cytotoxicity against human MCF10A cells assessed as growth inhibition at 1230 uM relative to control. The format is cell-based, MCF-10A. To be noted: read-out: GI.
A short description of data set [9]: Cytotoxicity against mouse McCoy cells assessed as growth inhibition. The format is cell-based.
Data set [10] concerns PC-3. The data set is described as follows: Cytotoxicity against human PC3 cells assessed as growth inhibition after 48 hrs by sulforhodamine B assay. The class given is functional, cell-based. To be noted: PC-3, 48 h. In a few lines: as §1
Data set [11] is described as follows: Cytotoxicity against human MCF10A cells assessed as growth inhibition. The format is cell-based. To be noted: MCF-10A.
Data set [12] in a line: Cytotoxicity against mouse McCoy cells assessed as growth inhibition at 1230 uM relative to control. The class given is cell-based. The conditions noted are these: read-out: GI.

Structures are written as SMILES. The source made the active and inactive calls. No cut-off for these calls is given here.

Take `CN(Cc1cnc2nc(N)nc(N)c2n1)c1ccc(C(=O)N[C@@H](CCC(=O)O)C(=O)O)cc1` [METHOTREXATE]: the concentration for half-maximal inhibition (IC50) in the data set with EL4 [1] is 5.1 µM.
In the case of `CC(=O)O[C@H]1C(=O)[C@@]2(C)[C@H]([C@H](OC(=O)c3ccccc3)[C@]3(O)C[C@H](OC(=O)[C@H](O)[C@@H](NC(=O)c4ccccc4)c4ccccc4)C(C)=C1C3(C)C)[C@]1(OC(C)=O)CO[C@@H]1C[C@@H]2O` [PACLITAXEL], the half-maximal inhibitory concentration (IC50) with EL4 [1] was 1.7 µM.
With `CC1(C)C[C@@H]2OC(=O)[C@@H](Cc3ccccc3)N=C2[C@@]23C(=O)OC4OCC(=CC[C@@H]12)[C@H]43` (stereo partly specified), the Activity entry in [2] and in data set [5] was “Non-toxic” in each case. For the same molecule, the outcome in the data set on EL4 [3], with MCF7 [4] and in the data set with PC-3 [6] was inactive.
In the case of `CC1(C)C[C@@H]2OC(=O)[C@H](Cc3ccccc3)N=C2[C@@]23C(=O)OC4OCC(=CC[C@@H]12)[C@H]43` (stereo partly specified), the IC50 was 4.9 µM with MCF7 [7]; 3.7 µM in the data set with EL4 [1]; more than 1230 µM in data set [9]; 14.7 µM in the data set with PC-3 [10]; more than 1230 µM in [11]. The results for the inhibition at 1230 µM in data set [8] and in [12] were 22% and 30%, respectively.
In the case of `C/C=C(/C)C(=O)O[C@H]1C(C)=C2[C@H]([C@@H]1OC(=O)CCCCCCC)[C@@](C)(OC(C)=O)C[C@H](OC(=O)CCC)[C@@]1(O)[C@H]2OC(=O)[C@@]1(C)O` [THAPSIGARGIN], the IC50 with MCF7 [7] was found to be 2.7 µM; in the data set on EL4 [1], 1.4 µM; in [9], 2 µM; in the data set with PC-3 [10] it was 2.4 µM; in data set [11] it was 2.4 µM.
For the molecule `CC1(C)C[C@@H]2OC(=O)[C@H](Cc3c[nH]c4ccccc34)N=C2[C@@]23C(=O)OC4OCC(=CC[C@@H]12)[C@H]43` (stereo partly specified), the IC50 in the data set on MCF7 [7] is 6.7 µM; with EL4 [1], 4 µM; in [9], more than 1230 µM; in the data set with PC-3 [10], 13.4 µM; in data set [11], more than 1230 µM. In addition, the figures for the inhibition at 1230 µM in data set [8] and in [12] were 20% and 41%, respectively.

These data come from ChEMBL document CHEMBL3580602, “Iminolactones from Schizophyllum commune” (J Nat Prod, 2015).
